Assay results as given in ChEMBL document CHEMBL3593165, “Enzymatic synthesis of bile acid derivatives and biological evaluation against Trypanosoma cruzi” (Bioorg Med Chem, 2015).
The source made the active and inactive calls. No cut-off for these calls is given here.

How the values were obtained:
Trypanosoma cruzi [1] = assay: Antiparasitic activity against Trypanosoma cruzi strain CL Brener epimastigotes at 300 uM after 12 days by ELISA reader; assay type: functional
Outline: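 T. cruzi CL Brener epimastigotes were grown at 28 °C in LIT medium with 10% heat-inactivated FBS, […], streptomycin and penicillin. Cells were seeded at 5 × 10^6 cells/mL with compound (0.14–300 µM, DMSO ≤0.5% v/v final) for 12 days at 28 °C. Benznidazole served as positive control, with drug-free and parasite-free controls. Growth was read daily at 600 nm in three independent assays.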

Trypanosoma cruzi [2] = assay: Antiparasitic activity against Trypanosoma cruzi strain CL Brener epimastigotes after 12 days by ELISA reader; assay type: functional; conditions: 288 h
Outline: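 CL Brener epimastigotes grown at 28 °C in LIT medium with 10% heat-inactivated FBS, hemin, streptomycin and penicillin. Seeded at final 5 × 10^6 cells/mL and exposed to compounds across 0.14–300 µM for 12 days at 28 °C. DMSO vehicle, final ≤0.5% (v/v). Growth read daily at 600 nm. IC50 taken from dose-response curves from three independent assays.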

## CCOC(=O)CC[C@@H](C)[C@H]1CC[C@H]2[C@@H]3CC[C@@H]4C[C@H](O)CC[C@]4(C)[C@H]3C[C@H](O)[C@]12C
Trypanosoma cruzi [1]
  inhibition: inactive

## CCOC(=O)CC[C@@H](C)[C@H]1CC[C@H]2[C@@H]3[C@H](O)C[C@@H]4C[C@H](O)CC[C@]4(C)[C@H]3CC[C@]12C
Trypanosoma cruzi [1]
  inhibition: inactive

## C[C@H](CCC(=O)O)[C@H]1CC[C@H]2[C@@H]3[C@H](O)C[C@@H]4C[C@H](O)CC[C@]4(C)[C@H]3CC[C@]12C [CHENODIOL]
Trypanosoma cruzi [2]
  IC50: 236 µM
Trypanosoma cruzi [1]
  inhibition: inactive

## CC(=O)O[C@@H]1CC[C@@]2(C)[C@@H](C1)C[C@@H](O)[C@@H]1[C@@H]2CC[C@]2(C)[C@@H]([C@H](C)CCC(=O)O)CC[C@@H]12
Trypanosoma cruzi [1]
  inhibition: inactive

## CCOC(=O)CC[C@@H](C)[C@H]1CC[C@H]2[C@@H]3CC[C@@H]4C[C@H](OC(C)=O)CC[C@]4(C)[C@H]3CC[C@]12C
Trypanosoma cruzi [1]
  inhibition: inactive

## CCOC(=O)CC[C@@H](C)[C@H]1CC[C@H]2[C@@H]3[C@H](O)C[C@@H]4C[C@H](OC(C)=O)CC[C@]4(C)[C@H]3CC[C@]12C
Trypanosoma cruzi [2]
  IC50: 8.6 µM

## CC(=O)O[C@H]1C[C@H]2[C@@H](CC[C@@H]3C[C@H](O)CC[C@@]32C)[C@@H]2CC[C@H]([C@H](C)CCC(=O)O)[C@@]12C
Trypanosoma cruzi [1]
  inhibition: inactive

## CC(=O)O[C@@H]1CC[C@@]2(C)[C@H](CC[C@@H]3[C@@H]2C[C@H](O)[C@]2(C)[C@@H]([C@H](C)CCC(=O)O)CC[C@@H]32)C1
Trypanosoma cruzi [1]
  inhibition: inactive

## CCOC(=O)CC[C@@H](C)[C@H]1CC[C@H]2[C@@H]3CC[C@@H]4C[C@H](OC(C)=O)CC[C@]4(C)[C@H]3C[C@H](O)[C@]12C
Trypanosoma cruzi [1]
  inhibition: inactive

## CCOC(=O)CC[C@@H](C)[C@H]1CC[C@H]2[C@@H]3[C@H](OC(C)=O)C[C@@H]4C[C@H](O)CC[C@]4(C)[C@H]3CC[C@]12C
Trypanosoma cruzi [2]
  IC50: 295 µM

## CC(=O)O[C@@H]1CC[C@@]2(C)[C@@H](C1)C[C@@H](OC(C)=O)[C@@H]1[C@@H]2CC[C@]2(C)[C@@H]([C@H](C)CCC(=O)O)CC[C@@H]12
Trypanosoma cruzi [2]
  IC50: 22.8 µM

## CCOC(=O)CC[C@@H](C)[C@H]1CC[C@H]2[C@@H]3CC[C@@H]4C[C@H](O)CC[C@]4(C)[C@H]3CC[C@]12C
Trypanosoma cruzi [2]
  IC50: 266 µM
